Source: ChEMBL document CHEMBL5325503, “Structure Guided Design, Synthesis, and Biological Evaluation of Oxetane-Containing Indole Analogues” (Bioorg Med Chem, 2023)
Calls of active or inactive are those of the source. The rule behind the calls is not given here.

Key:
MCF7 [1] = assay: Cytotoxicity against human MCF7 cells assessed as inhibition of cell growth incubated for 48 hrs by SRB assay; type: functional, cell-based; conditions: MCF7, 48 h
Tubulin = Tubulin (Bos taurus, UniProt Q6B856+Q862L2+Q862F3); assay: Inhibition of bovine brain tubulin polymerization preincubated for 15 mins followed by GTP addition and measured after 20 mins by turbidimetric analysis
Method in brief: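 Mixtures (0.25 mL final) held 10 μM (1 mg/mL) bovine brain tubulin, 0.8 M monosodium glutamate pH 6.6, 4% DMSO and compound. Preincubated 15 min at 30 °C without GTP, chilled to 0 °C, then GTP added to 0.1 mM final. Warmed to 30 °C, turbidity followed at 350 nm for 20 min. IC50 = concentration halving polymerization extent at 20 min.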

MCF7 [2] = assay: Cytotoxicity against human MCF7 cells assessed as inhibition of cell growth incubated for 96 hrs by SRB assay; conditions: MCF7, 96 h
PANC-1 [3] = assay: Cytotoxicity against human PANC-1 cells assessed as inhibition of cell growth incubated for 48 hrs by SRB assay; type: functional, cell-based; conditions: PANC-1, 48 h
Method in brief: (§1)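 Seeded at 12,000 cells/well in triplicate and grown 24 h at 37 °C, 5% CO2 in high-glucose DMEM with 10% FBS and 30 μg/mL gentamicin. Serial dilutions in medium from 10 mg/mL DMSO stocks, 48 h exposure. Fixed with TCA (6% final), SRB-stained, dye solubilized in 10 mM Tris, A530.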

MDA-MB-231 = assay: Cytotoxicity against human MDA-MB-231 cells assessed as inhibition of cell growth incubated for 48 hrs by SRB assay; type: functional, cell-based; conditions: MDA-MB-231, 48 h; method in brief: as §1
PANC-1 [4] = assay: Inhibition of cell migration in human PANC-1 cells at 1 uM incubated at 40 hrs by scratch wound healing assay; type: functional, cell-based
Method in brief: (§2)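 About 1 × 10^5 cells seeded per well of a 6-well plate in DMEM with 10% heat-inactivated FBS and 30 μg/mL gentamicin at 37 °C, 5% CO2. Grown to 70–80% confluency, scratched with a 10 μL pipette tip, medium replaced. Two wells per condition at 0.5 or 1 μM, DMSO ≤0.2% final, with two control wells. Gap imaged by automated microscopy (4X) over 48 h.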

PANC-1 [5] = assay: Inhibition of cell migration in human PANC-1 cells at 0.5 to 1 uM incubated for 48 hrs by scratch wound healing assay; type: functional, cell-based; conditions: dose 0.5-1 µM; method in brief: as §2
PANC-1 [6] = assay: Inhibition of cell migration in human PANC-1 cells at 0.5 uM incubated for 1 to 40 hrs by scratch wound healing assay; type: functional, cell-based; conditions: time 1-40 hrs; method in brief: as §2

| IC50 (Tubulin) | Compound | IC50 (MCF7 [1]) | IC50 (MCF7 [2]) | IC50 (PANC-1 [3]) | IC50 (MDA-MB-231) | inhibition (PANC-1 [4]) | inhibition (PANC-1 [5]) | inhibition (PANC-1 [6]) |
| --- | --- | --- | --- | --- | --- | --- | --- | --- |
| > 20000 nM | COc1cc(C2(c3c(-c4ccccc4)[nH]c4ccc(Br)cc34)COC2)cc(OC)c1OC |  | 2200 nM |  |  |  |  |  |
| > 20000 nM | COc1cc(C2(c3c(-c4ccccc4)[nH]c4cc(Cl)ccc34)COC2)cc(OC)c1OC |  | 840 nM | 1100 nM | 2200 nM |  |  |  |
| > 20000 nM | COc1ccc2[nH]c(-c3ccccc3)c(C3(c4cc(OC)c(OC)c(OC)c4)COC3)c2c1 |  | 3200 nM |  |  |  |  |  |
| > 20000 nM | COc1cc(C2(c3c(-c4ccccc4)[nH]c4ccccc34)COC2)cc(OC)c1OC |  | > 5000 nM |  |  |  |  |  |
| > 20000 nM | COc1ccc2[nH]c(-c3ccc(C)cc3)c(C3(c4cc(OC)c(OC)c(OC)c4)COC3)c2c1 |  | > 5000 nM |  |  |  |  |  |
| > 20000 nM | COc1cc(C2(c3c(-c4ccccc4)[nH]c4cc(Br)ccc34)COC2)cc(OC)c1OC |  | 470 nM | 430 nM | 1900 nM | Active | Active | Active |
| > 20000 nM | COc1cccc(-c2[nH]c3ccccc3c2C2(c3cc(OC)c(OC)c(OC)c3)COC2)c1 |  | 4800 nM |  |  |  |  |  |
| > 20000 nM | COc1cc(C2(c3c(-c4ccccc4)[nH]c4c(OC)cccc34)COC2)cc(OC)c1OC |  | 780 nM | 440 nM | 3000 nM | Active | Active | Active |
| > 20000 nM | COc1cc(C2(c3c(-c4ccc(C)cc4)[nH]c4ccccc34)COC2)cc(OC)c1OC |  | > 5000 nM |  |  |  |  |  |
| > 20000 nM | COc1ccc(-c2[nH]c3ccccc3c2C2(c3cc(OC)c(OC)c(OC)c3)COC2)cc1 |  | > 5000 nM |  |  |  |  |  |
| > 20000 nM | COc1cc(C2(c3c(-c4ccc(C)cc4)[nH]c4cc(Br)ccc34)COC2)cc(OC)c1OC |  | 1700 nM |  |  |  |  |  |
| > 20000 nM | COc1cc(C2(c3c(-c4ccc(C)cc4)[nH]c4cc(Cl)ccc34)COC2)cc(OC)c1OC |  | 2700 nM |  |  |  |  |  |

| Compound | IC50 (Tubulin) | IC50 (MCF7 [1]) | IC50 (MCF7 [2]) | IC50 (PANC-1 [3]) | IC50 (MDA-MB-231) | inhibition (PANC-1 [4]) | inhibition (PANC-1 [5]) | inhibition (PANC-1 [6]) |
| --- | --- | --- | --- | --- | --- | --- | --- | --- |
| COc1ccc2c(C3(c4cc(OC)c(OC)c(OC)c4)COC3)c(-c3ccc(OC)c(O)c3)[nH]c2c1 | > 20000 nM | 1600 nM |  |  |  |  |  |  |
| COc1ccc(-c2[nH]c3cc(Cl)ccc3c2C2(c3cc(OC)c(OC)c(OC)c3)COC2)cc1 | > 20000 nM | 3700 nM |  |  |  |  |  |  |
